The target of series [1] is T1, Prostaglandin D2 receptor 2 (Homo sapiens, UniProt Q9Y5Y4).
T1 sequence (Q9Y5Y4 whole entry): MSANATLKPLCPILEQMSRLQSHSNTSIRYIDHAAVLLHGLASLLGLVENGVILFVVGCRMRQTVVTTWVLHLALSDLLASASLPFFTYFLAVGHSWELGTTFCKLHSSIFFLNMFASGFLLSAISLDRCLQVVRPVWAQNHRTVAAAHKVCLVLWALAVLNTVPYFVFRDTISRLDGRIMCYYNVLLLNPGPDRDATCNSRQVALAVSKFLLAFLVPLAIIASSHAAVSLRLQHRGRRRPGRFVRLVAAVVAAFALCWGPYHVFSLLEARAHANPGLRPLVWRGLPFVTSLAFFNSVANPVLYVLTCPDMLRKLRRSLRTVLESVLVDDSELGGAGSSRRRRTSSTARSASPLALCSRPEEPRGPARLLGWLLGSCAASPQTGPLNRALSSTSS
The experiment in a line: Displacement of [3H]PGD2 from human CRTH2 receptor expressed in HEK293 cells after 2 hrs by scintillation counting. Format: cell-based. Summed up: (§1)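 Disrupted HEK293 cells stably transfected with human or guinea pig CRTH2 (10 µg protein/well human; 20 µg protein/well guinea pig) in 10 mM BES, 1 mM EDTA, 10 mM MnCl2, pH 7.0, incubated with [3H]PGD2 and rising compound levels 2 h at 4 °C; filtered, scintillation counted; nonspecific binding with 10 µM DK-PGD2; IC50 for 50% binding loss; mean of ≥2 experiments.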
On the technique in general: Displacement assays read how much labelled ligand stays bound in the presence of the test substance.

In series [2] the target is T2, Chemoattractant receptor-homologous molecule expressed on Th2 cells (Cavia porcellus, UniProt Q56D28).
T2 sequence (Q56D28 whole entry): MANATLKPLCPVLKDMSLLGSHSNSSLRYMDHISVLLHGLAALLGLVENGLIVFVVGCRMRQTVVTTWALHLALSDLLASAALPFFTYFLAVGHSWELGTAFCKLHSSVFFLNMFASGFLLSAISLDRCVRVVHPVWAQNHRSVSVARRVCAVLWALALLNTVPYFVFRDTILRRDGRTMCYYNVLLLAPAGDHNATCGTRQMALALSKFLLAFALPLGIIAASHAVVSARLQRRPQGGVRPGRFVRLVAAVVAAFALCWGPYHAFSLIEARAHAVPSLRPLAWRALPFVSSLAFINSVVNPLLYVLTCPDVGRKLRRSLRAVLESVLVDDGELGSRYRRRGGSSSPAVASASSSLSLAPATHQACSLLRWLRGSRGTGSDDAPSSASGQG
The series can be described thus: Displacement of [3H]PGD2 from guinea pig CRTH2 receptor expressed in HEK293 cells after 2 hrs by scintillation counting. Format: cell-based. Summed up: as §1

Series [3] can be described thus: Cmax in Hartley guinea pig at 10 mg/kg, po. Format: ADME, organism-based, Cavia porcellus. Details: dose 10 mg/kg, route oral. The conditions noted are these: in vivo. The gist of the method: (§2)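 Guinea pigs fasted overnight, given 10 mg/kg orally as a 10 mg/mL suspension in 0.5% methylcellulose in water; plasma Cmax and AUC determined.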
A short description of series [4]: AUC in Hartley guinea pig at 10 mg/kg, po. Format: ADME, organism-based, Cavia porcellus. Details: dose 10 mg/kg, route oral. The conditions noted are these: plasma. The gist of the method:
as §2

A short description of series [5]: Clearance in guinea pig liver microsomes. The format is ADME, Cavia porcellus, Microsome. As to conditions: read-out: CLH. On the technique in general: Liver microsomes are a subcellular fraction often used to study metabolism.
Series [6] deals with T3, Prostaglandin D2 receptor (Homo sapiens, UniProt Q13258).
T3 sequence (Q13258 whole entry): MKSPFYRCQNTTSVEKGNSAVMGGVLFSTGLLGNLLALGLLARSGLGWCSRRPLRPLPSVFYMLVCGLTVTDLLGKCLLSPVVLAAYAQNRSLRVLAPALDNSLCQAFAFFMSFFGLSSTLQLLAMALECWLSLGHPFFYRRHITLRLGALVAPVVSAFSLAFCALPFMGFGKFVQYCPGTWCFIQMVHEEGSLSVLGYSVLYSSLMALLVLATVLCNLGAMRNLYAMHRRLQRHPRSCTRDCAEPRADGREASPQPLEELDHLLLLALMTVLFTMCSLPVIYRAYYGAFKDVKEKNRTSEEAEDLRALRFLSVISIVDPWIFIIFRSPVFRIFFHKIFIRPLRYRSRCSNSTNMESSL
The experiment in a line: Displacement of [3H]PGD2 from human DP1 receptor expressed in HEK293 cells after 2 hrs by scintillation counting. Format: cell-based. Summed up: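 Disrupted HEK293 cells stably expressing human DP1 (10 µg protein/well) in 10 mM BES, 1 mM EDTA, 10 mM MnCl2, pH 7.0, incubated with [3H]PGD2 and increasing compound concentrations 2 h at 4 °C; glass-filter harvest and scintillation counting of retained radioactivity.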

Bounds are passed on as bounds.

On to `O=C(O)COc1cccc(CCCN(CCC(c2ccccc2)c2ccccc2)C(=O)c2ccccc2)c1`, for which the IC50 (usually the concentration that inhibits the measured activity by half) came to 0.0097 µM in series [1] and 0.018 µM in series [2].
Turning to `COc1ccc(C(=O)N(CCCc2cccc(OCC(=O)O)c2)CCC(c2ccccc2)c2ccccc2)cc1`, the Cmax (usually the highest concentration seen after dosing) in series [3] was 0.04 µg/mL. The AUC (usually the area under the concentration-time curve, a measure of exposure) in series [4] worked out at 0.27 µg·h/mL. The half-inhibitory concentration (IC50) worked out at 0.0055 µM in series [1] and 0.017 µM in series [2]. In series [5], the CLint scaled was determined as 46 L/h/kg.
Turning to `CC(Oc1cccc(CCCn2cc(C(c3ccccc3)c3ccccc3)ccc2=O)c1)C(=O)O` (stereo not given), the IC50 in series [1] stood at 0.017 µM; in series [2], 0.128 µM.
`O=C(O)CCCOc1cccc(CCCn2cc(C(c3ccccc3)c3ccccc3)ccc2=O)c1` displayed a Cmax in series [3] of 0.5 µg/mL. This compound also gave an AUC in series [4] of 1.02 µg·h/mL. In addition, the IC50 turned out to be 0.011 µM in series [1] and 0.099 µM in series [2].
Take `O=C(O)COc1cccc(CCCn2nc(C(c3ccccc3)c3ccccc3)ccc2=O)c1`: the Cmax in series [3] was 0.73 µg/mL. In series [4], this compound came in with an AUC of 2.4 µg·h/mL. Also, the figures for the IC50 in series [1] and in series [2] were 0.018 µM and 0.147 µM, respectively.
As to `O=C(O)COc1cccc(OCCn2cc(C(c3ccccc3)c3ccccc3)ccc2=O)c1`, the half-maximal inhibitory concentration (IC50) was 0.099 µM in series [1] and 0.797 µM in series [2].
For `O=C(O)COc1cccc(CCCn2cc(C(c3ccc(Cl)cc3)c3ccc(Cl)cc3)ccc2=O)c1` the same measures were 0.0092 µM and > 1 µM.
For `CC(C)(Oc1cccc(CCCn2cc(C(c3ccccc3)c3ccccc3)ccc2=O)c1)C(=O)O`, the IC50 in series [2] was > 1 µM.
Regarding `O=C(O)CCCOc1cccc(CCCn2nc(C(c3ccccc3)c3ccccc3)ccc2=O)c1`, the results for the IC50 in series [6], in series [1] and in series [2] were 5.2 µM, 0.013 µM and 0.052 µM, respectively. This compound gave a Cmax in series [3] of 2.86 µg/mL. This compound also showed an AUC in series [4] of 4.85 µg·h/mL.
In the case of `CCC(Oc1cccc(CCCn2cc(C(c3ccccc3)c3ccccc3)ccc2=O)c1)C(=O)O` (stereo not given), the results for the IC50 in series [1] and in series [2] were 0.502 µM and 0.99 µM, respectively.
As to `COc1ccc(C(c2ccc(OC)cc2)c2ccc(=O)n(CCCc3cccc(OCC(=O)O)c3)c2)cc1`, the figures for the IC50 in series [1] and in series [2] were 0.0058 µM and 0.211 µM, respectively.
Taken in the same sequence, the figures for `O=C(O)COc1cccc(CCCn2cc(C(c3ccc(F)cc3)c3ccc(F)cc3)ccc2=O)c1` were 0.011 µM and 0.359 µM.
Take `O=C(O)COc1cccc(CCCn2cc(C(c3ccccc3)c3ccccc3)ccc2=O)c1`: the IC50 in series [6] is > 1 µM; in series [2] it was 0.256 µM. The highest concentration (Cmax) in series [3] came out at 0.84 µg/mL. For the same compound, the area under the curve (AUC) in series [4] was 5.95 µg·h/mL. Moreover, in series [5], the CLint scaled is 7.2 L/h/kg.
As for `Cc1ccc(C(c2ccc(C)cc2)c2ccc(=O)n(CCCc3cccc(OCC(=O)O)c3)c2)cc1`, the IC50 was determined as 0.0062 µM in series [1] and 0.772 µM in series [2].

Values taken from ChEMBL document CHEMBL1938331, “Discovery of novel and potent CRTH2 antagonists” (Bioorg Med Chem Lett, 2012).
